Hit rate of the full screen: of about 290,000 compounds, about 1,600 (0.55%) were called active. For the sample, actives were picked, then their nearest neighbours and some compounds at random. Unmarked numbers belong to inactive results.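 Rule for the calls: active = inhibition above the mean of all tested compounds plus 3 SD, set per campaign (cut at about 35% in these data); inactive = the rest.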

The term inhibition denotes the change of the read-out against control, counted positive when it falls.

For the experiment, the system named is Hepatitis C virus NS3 helicase. Description: HCV NS3 DNA unwinding blockers – biochemical, Cy5 molecular beacon fluorescence, primary screen (AID 1800).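 Note: 0% = DMSO wells and 100% = thioflavine S control wells.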 Particulars: at 10.9 µM, stronger effect = higher value. In short, it runs like this:
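System: HCV NS3 helicase fragment; control set: DMSO and thioflavine S; technique: Cy5 fluorescence at 0 and 60 min, beacon hairpin quenching; reagent: beacon DNA duplex substrate plus ATP; replicates: singlicate; schedule: 1 h reaction at 25 °C, ATP-initiated; medium: MOPS buffer pH 6.5 with MgCl2, DTT, Tween20, BSA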
In the case of `O=C(NCc1ccccc1)C(=O)NCC1OCCN1S(=O)(=O)c1ccc(Br)cc1` (centres undefined), the inhibition is -0.44%.
In the case of `O=[N+]([O-])c1ccc2c(c1)Nc1nc3ccccc3nc1N2` it was 3.43%; in that of `S=C(NCCc1ccccc1)N1CCCCC1`, 40.9% (active); in that of `O=C(O)c1ccc(/C=N/Nc2nc(N3CCCCC3)nc(N3CCCCC3)n2)cc1`, 3.13%.
In the case of `C/C(=C\c1ccco1)C1Nc2cccc3cccc(c23)N1` it was 15%; in that of `O=C1NN(c2ccccc2)C(=O)/C1=C/c1ccc(-c2cccc(C(=O)O)c2)o1`, 54.3% (active).
In the case of `Cc1ccc(N2NC(=O)/C(=C/C=C/c3ccco3)C2=O)cc1C` it was 31.6%.
In the case of `COc1nnc(-c2ccc(C)c(S(=O)(=O)N(C)C)c2)c2ccccc12`, the inhibition was -1.73%.
In the case of `C=CCn1c(=NC(=O)c2cccs2)sc2cc(NC(C)=O)ccc21` it was -8.84%; in that of `COc1ccc(CC(=O)N/N=C(\C)c2ccccn2)cc1`, 8.79%; in that of `O=c1[nH]c(/C=C\c2cccc(C(F)(F)F)c2)nc(O)c1[N+](=O)[O-]`, 47.4% (active).
Next, `COc1ccc(C(=O)N(C)CC(O)c2ccccc2)cc1OC1CCN(C(C)=O)CC1` (centres undefined): 32.3%; `CC(=O)C1=C(O)C(=O)N(c2cccnc2)C1c1ccc([N+](=O)[O-])cc1` (centres undefined): -3.05%; `Cc1ccccc1/C=C\c1nc(O)c([N+](=O)[O-])c(=O)[nH]1`: 9.37%.
In the case of `Cc1cccc(OCC(=O)NCCCNC(=O)c2ccccn2)c1` it was 4.84%.
As to `O=C(CN1C(=O)S/C(=C\c2ccccc2Cl)C1=O)NC1C=CS(=O)(=O)C1` (centres undefined), the inhibition is -23.6%.
In the case of `COc1ccc(-c2nn(-c3ccccc3)cc2/C=C2/SC(=S)N(CCCC(=O)O)C2=O)c(C)c1`, the inhibition is -32.5%.
Next, `O=C(CN1CCN(CC(=O)Nc2ccc3c(c2)OCO3)CC1)Nc1ccc(F)cc1`: 2%; `CC(=O)Oc1cccc(N2C(=O)C3CC=C(Cl)CC3C2=O)c1` (centres undefined): 6.02%.
In the case of `Cc1cccc(C)c1-n1c(C)cc(/C=C2\C(=O)NN(c3ccccc3)C2=O)c1C` it was 9.92%.
Next, `COc1ccc(/C=C(\NC(=O)c2ccc(OCC(C)C)cc2)C(=O)OCc2ccco2)cc1`: 43.7% (active); `CCOC(=O)C1=C(O)/C(=C/c2cc(C)n(-c3ccccc3)c2C)N=C1C`: 46.3% (active); `CC(C)=N/N=C1/NC(=O)C(Cc2ccccc2)S1` (centres undefined): 12.1%.
`CC(C)C(=O)Nc1oc(-c2ccccc2)cc1C#N`: the inhibition was 2.07%.
Next, `CNS(=O)(=O)c1cccc(C(=O)NC2CCCc3ccccc32)c1` (centres undefined): 37% (active); `Cc1ccc(Nc2c3c(nc4ccccc24)CCC3)cc1`: -35.6%.
Next, `CC1(C)NC(=O)N(CC(=O)Nc2cc(C(F)(F)F)cc(C(F)(F)F)c2)C1=O`: -6.82%.
`COc1ccc(NC(=O)CCC(=O)Nc2cc(OC)c(NC(=O)c3ccco3)cc2OC)c(OC)c1`: the inhibition was 7.66%.
In the case of `O=C(CSc1nnc(Nc2ccccc2)s1)Nc1cccnc1Cl` it was 4.07%.
For the compound `O=C(NC(=S)Nc1ccccc1N1CCCCC1)c1ccc(F)cc1`, the inhibition is 1.82%.
In the case of `CN(c1ccccc1)c1ccc(/C=c2\s/c(=C(/C#N)C(=O)C(C)(C)C)n(Cc3ccco3)c2=O)cc1` it was 37% (active).
In the case of `Cc1ccc(-c2ccnc3[nH]n(-c4ccccc4)c(=O)c23)cc1` it was 15.7%.
Next, `COc1cc2c(cc1OC)CN(CC(=O)Nc1ccc(F)cc1)CC2`: -2.51%.
On to `Cc1ccccc1NC(=O)CN1C(=O)N/C(=C\c2cccn2-c2cccc(C(=O)O)c2)C1=O`, for which the inhibition is 21.8%.
Take `O=C(CCl)NNc1nc(-c2ccccc2)c2cc(Cl)ccc2n1`: the inhibition was 3.47%.
As for `CCOC(=O)C1Sc2[nH]c(=O)sc2C(c2ccc(Cl)cc2)C1C(=O)OCC` (centres undefined), the inhibition was 17.4%.
For the compound `CN(CCc1ccccc1)c1ccc([N+](=O)[O-])cn1`, the inhibition is -0.4%.
Next, `O=C(NC1CCCC1)c1cc(-c2ccccc2)on1`: -12.1%; `CN(C)c1ccc(N/C=C/C(=O)C(F)(F)F)cc1`: 47.6% (active).
In the case of `Cc1ccc(-c2nn(-c3ccccc3)cc2/C=N/NC(=O)c2ccc3c(c2)OCO3)cc1` it was 3.37%; in that of `O=c1c(-c2cccc(Cl)c2)c[nH]n1-c1ccccc1`, 4.7%; in that of `COc1ccc(C)cc1N(CC(=O)N1CCCC1)S(=O)(=O)c1ccccc1`, 21%.
In the case of `O=C1N/C(=C/c2cccn2-c2ccccc2)C(=O)N1c1cccc(Cl)c1` it was 43% (active); in that of `Cc1nc2ccccc2c(=O)n1NC(=O)c1ccc(Cl)c([N+](=O)[O-])c1`, -12.7%; in that of `Cc1cs/c(=N\N=C\c2ccc(O)cc2)n1Cc1ccco1`, 3.43%.
As for `CN(C(=O)COC(=O)c1cc(-c2ccco2)nc2ccccc12)C1CCS(=O)(=O)C1` (centres undefined), the inhibition was 20.9%.
In the case of `CC1=NN(c2ccc(Cl)c(C(=O)O)c2)C(=O)/C1=C/c1ccc(-c2ccccc2[N+](=O)[O-])o1` it was 43.5% (active); in that of `CNS(=O)(=O)c1cccc(C(=O)NCC2CCCCC2)c1`, -9.16%; in that of `COC(=O)C1=C(O)/C(=C/c2ccc(OCC(=O)Nc3ccccc3)cc2)N=C1C`, -4.57%.
In the case of `Cc1ccc(S(=O)(=O)N2CCN(C)CC2)cc1C(=O)NC1CCCCC1` it was 0.44%.
In the case of `COC(=O)COc1ccc2c(c1C)O/C(=C\c1ccco1)C2=O` it was 90.2% (active); in that of `Cc1cccc(CCNS(=O)(=O)c2ccc(S(=O)(=O)NC3CCCC3)cc2)c1`, -9.33%; in that of `Nc1c(C(=O)c2cccs2)sc2nsc(SCCN3CCCCC3)c12`, -21.1%.
On to `O=C(c1cnc(Cl)c(Cl)c1)N1CCN(S(=O)(=O)c2ccc(F)cc2)CC1`, for which the inhibition is 5.16%.
Regarding `COc1ccc(CNC(=O)c2nnn(CC(=O)Nc3cc(C)cc(C)c3)c2N)cc1`, the inhibition is -13.3%.
In the case of `Cc1ccc2nc(N3C(=O)C(O)=C(C(=O)c4ccco4)C3c3cccc(O)c3)sc2c1` (centres undefined) it was 25.4%; in that of `O=C(c1cccc(-n2cccc2)c1)N1CCN(S(=O)(=O)c2ccc(F)cc2)CC1`, 77% (active); in that of `COCCN(C(=O)CCC(=O)Nc1ccccn1)C(C(=O)NCCC(C)C)c1ccc(OC)cc1` (centres undefined), 0.66%.
As to `CSc1ccccc1OCc1cc(C(=O)N(C)CCc2c(C)n[nH]c2C)no1`, the inhibition is 11.5%.
In the case of `Brc1ccccc1C1Nc2cccc3cccc(c23)N1` it was 53.8% (active); in that of `O=C(NCCc1ccccn1)c1nc(Cn2cc([N+](=O)[O-])cn2)no1`, 2.16%.
For the compound `Cc1cccc(NC(=O)c2sc3nc(N4CCOCC4)c4c(c3c2N)CCCC4)c1`, the inhibition is 18.7%.
In the case of `O=C1OC(c2ccc(Cl)cc2)=N/C1=C\c1cccnc1` it was 5.47%; in that of `Cc1ccc(CSCC(N)C(=O)O)cc1` (centres undefined), 0.78%.
For the compound `O=C(Nc1ccccc1)C1CCN(C(=O)c2ccc(Br)cc2)CC1`, the inhibition is -8.93%.
Next, `Cc1cc2c(cc1C)N(C(=O)CN1C(=O)c3ccccc3C1=O)C(C)(C)c1ssc(=S)c1-2`: -5.01%; `COCC(C)n1c(C)cc(C(=O)COc2ccc(C)nc2[N+](=O)[O-])c1C` (centres undefined): 2.44%.
Next, `C=CCOc1ccc(/C=C2/C(=O)ON=C2C)cc1OCC`: 16.9%.
Next, `O=C(C1=C(O)C(=O)N(Cc2ccccc2)C1c1cccnc1)c1ccco1` (centres undefined): -5.86%.

The record behind these values is PubChem BioAssay AID1800 (The Scripps Research Institute Molecular Screening Center, 2009).
